# In ChEMBL document CHEMBL3217724, “Synthesis and evaluation of a series of benzothiophene acrylonitrile analogs as anticancer agents” (Medchemcomm, 2013):
# Key:
# Assay type in all cases: functional
# [1] = test system: Malme-3M; assay: Growth inhibition of human MALME-3M cells
# Procedure, shortened: (§1)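 NCI 60-human-cancer-cell-line panel, five-dose screen after a preliminary screen. GI50 is the molar concentration giving 50% growth inhibition.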
# [2] = Growth inhibition of human RXF393 cells; conditions: RXF 393; procedure, shortened: as §1
# [3] = test system: NCI-H23; assay: Growth inhibition of human NCI-H23 cells; procedure, shortened: as §1
# [4] = test system: T47D; assay: Growth inhibition of human T47D cells
# Procedure, shortened: (§2)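 NCI 60-cell-line panel, five-dose screen; GI50 is the molar concentration giving 50% growth inhibition.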
# [5] = Growth inhibition of human UO31 cells; conditions: UO-31; procedure, shortened: as §2
# [6] = test system: TK-10; assay: Growth inhibition of human TK10 cells; procedure, shortened: as §2
# [7] = Growth inhibition of human LOXIMVI cells; conditions: LOX IMVI; procedure, shortened: as §1
# [8] = test system: MDA-MB-435; assay: Growth inhibition of human MDA-MB-435 cells; procedure, shortened: as §1
# [9] = Growth inhibition of human OVCAR8 cells; conditions: OVCAR-8; procedure, shortened: as §1
# [10] = Growth inhibition of human OVCAR4 cells; conditions: OVCAR-4; procedure, shortened: as §1
# [11] = test system: NCI-H322M; assay: Growth inhibition of human NCI-H322M cells; procedure, shortened: as §1
# [12] = test system: SK-MEL-2; assay: Growth inhibition of human SK-MEL-2 cells; procedure, shortened: as §1
# [13] = Growth inhibition of human OVCAR5 cells; conditions: OVCAR-5; procedure, shortened: as §1
# [14] = test system: A549; assay: Growth inhibition of human A549 cells; procedure, shortened: as §1
# [15] = test system: NCI-H522; assay: Growth inhibition of human NCI-H522 cells; procedure, shortened: as §1
# [16] = Growth inhibition of human OVCAR3 cells; conditions: OVCAR-3; procedure, shortened: as §1
# [17] = test system: PC-3; assay: Growth inhibition of human PC3 cells; procedure, shortened: as §1
# [18] = test system: SR; assay: Growth inhibition of human SR cells; procedure, shortened: as §2
# [19] = Growth inhibition of human MOLT4 cells; conditions: MOLT-4; procedure, shortened: as §1
# [20] = test system: SNB-75; assay: Growth inhibition of human SNB75 cells; procedure, shortened: as §2
# [21] = test system: HL-60(TB); assay: Growth inhibition of human HL-60(TB) cells; procedure, shortened: as §1
# [22] = test system: DU-145; assay: Growth inhibition of human DU145 cells; procedure, shortened: as §1
# [23] = test system: K562; assay: Growth inhibition of human K562 cells; procedure, shortened: as §1
# [24] = test system: IGROV-1; assay: Growth inhibition of human IGROV1 cells; procedure, shortened: as §1
# [25] = Growth inhibition of human HOP92 cells; conditions: HOP-92; procedure, shortened: as §1
# [26] = Growth inhibition of human SF295 cells; conditions: SF-295; procedure, shortened: as §1
# [27] = Growth inhibition of human NCI-ADR-RES cells; procedure, shortened: as §1
# [28] = test system: SW-620; assay: Growth inhibition of human SW620 cells; procedure, shortened: as §2
# [29] = test system: CAKI-1; assay: Growth inhibition of human Caki1 cells; procedure, shortened: as §1
# [30] = test system: MCF7; assay: Growth inhibition of human MCF7 cells; procedure, shortened: as §1
# [31] = Growth inhibition of human UACC257 cells; conditions: UACC-257; procedure, shortened: as §2
# [32] = test system: A498; assay: Growth inhibition of human A498 cells; procedure, shortened: as §1
# [33] = test system: SN12C; assay: Growth inhibition of human SN12C cells; procedure, shortened: as §2
# [34] = test system: MDA-MB-231; assay: Growth inhibition of human MDA-MB-231 cells; procedure, shortened: as §1
# [35] = test system: SF-268; assay: Growth inhibition of human SF268 cells; procedure, shortened: as §1
# [36] = test system: HT-29; assay: Growth inhibition of human HT-29 cells; procedure, shortened: as §1
# [37] = Growth inhibition of human HCC2998 cells; conditions: HCC 2998; procedure, shortened: as §1
# [38] = test system: HOP-62; assay: Growth inhibition of human HOP62 cells; procedure, shortened: as §1
# [39] = Growth inhibition of human BT549 cells; conditions: BT-549; procedure, shortened: as §1
# [40] = test system: NCI-H226; assay: Growth inhibition of human NCI-H226 cells; procedure, shortened: as §1
# [41] = test system: U-251; assay: Growth inhibition of human U251 cells; procedure, shortened: as §2
# [42] = Growth inhibition of human Hs578T cells; conditions: Hs-578T; procedure, shortened: as §1
# [43] = test system: RPMI-8226; assay: Growth inhibition of human RPMI8226 cells; procedure, shortened: as §1
# [44] = Growth inhibition of human UACC62 cells; conditions: UACC-62; procedure, shortened: as §2
# [45] = test system: SK-MEL-5; assay: Growth inhibition of human SK-MEL-5 cells; procedure, shortened: as §1
# [46] = test system: HCT-116; assay: Growth inhibition of human HCT116 cells; procedure, shortened: as §1
# [47] = test system: KM12; assay: Growth inhibition of human KM12 cells; procedure, shortened: as §1
# [48] = test system: ACHN; assay: Growth inhibition of human ACHN cells; procedure, shortened: as §1
# [49] = test system: NCI-H460; assay: Growth inhibition of human NCI-H460 cells; procedure, shortened: as §1
# [50] = test system: COLO 205; assay: Growth inhibition of human COLO205 cells; procedure, shortened: as §1
# [51] = test system: SK-OV-3; assay: Growth inhibition of human SKOV3 cells; procedure, shortened: as §2
# [52] = Growth inhibition of human HCT15 cells; conditions: HCT-15; procedure, shortened: as §1
# [53] = test system: 786-0; assay: Growth inhibition of human 786-0 cells; procedure, shortened: as §1
# [54] = Growth inhibition of human SF539 cells; conditions: SF-539; procedure, shortened: as §1
# [55] = test system: SK-MEL-28; assay: Growth inhibition of human SK-MEL-28 cells; procedure, shortened: as §1
# [56] = Growth inhibition of human EKVX cells; procedure, shortened: as §1
# [57] = test system: SNB-19; assay: Growth inhibition of human SNB19 cells; procedure, shortened: as §2
# [58] = test system: M14; assay: Growth inhibition of human M14 cells; procedure, shortened: as §1
# [59] = test system: CCRF-CEM; assay: Growth inhibition of human CCRF-CEM cells; procedure, shortened: as §1
compound,measurement,setting,value
COc1ccc(/C(C#N)=C/c2cc3ccccc3s2)cc1OC,GI50,[1],> 100 nM
same,GI50,[2],90.9 nM
same,GI50,[3],57.9 nM
same,GI50,[4],> 100 nM
same,GI50,[5],18.7 nM
same,GI50,[6],45.2 nM
same,GI50,[7],60.7 nM
same,GI50,[8],10 nM
same,GI50,[9],25.1 nM
same,GI50,[10],> 100 nM
same,GI50,[11],31.5 nM
same,GI50,[12],> 100 nM
same,GI50,[13],50 nM
same,GI50,[14],70 nM
same,GI50,[15],10 nM
same,GI50,[16],22 nM
same,GI50,[17],29.7 nM
same,GI50,[18],10 nM
same,GI50,[19],53.5 nM
same,GI50,[20],13.7 nM
same,GI50,[21],22.2 nM
same,GI50,[22],36.6 nM
same,GI50,[23],35.4 nM
same,GI50,[24],61.8 nM
same,GI50,[25],> 100 nM
same,GI50,[26],10 nM
same,GI50,[27],10.5 nM
same,GI50,[28],24.2 nM
same,GI50,[29],82.7 nM
same,GI50,[30],47.8 nM
same,GI50,[31],> 100 nM
same,GI50,[32],26.6 nM
same,GI50,[33],13.6 nM
same,GI50,[34],26.9 nM
same,GI50,[35],45.2 nM
same,GI50,[36],31.8 nM
same,GI50,[37],66.5 nM
same,GI50,[38],47 nM
same,GI50,[39],28.3 nM
same,GI50,[40],> 100 nM
same,GI50,[41],64 nM
same,GI50,[42],30 nM
same,GI50,[43],29.8 nM
same,GI50,[44],45.9 nM
same,GI50,[45],21 nM
same,GI50,[46],41.1 nM
same,GI50,[47],10 nM
same,GI50,[48],85.4 nM
same,GI50,[49],35.4 nM
same,GI50,[50],36.1 nM
same,GI50,[51],63.4 nM
same,GI50,[52],48.2 nM
same,GI50,[53],33.7 nM
same,GI50,[54],10.6 nM
same,GI50,[55],> 100 nM
same,GI50,[56],90.8 nM
same,GI50,[57],44.4 nM
same,GI50,[58],61.1 nM
same,GI50,[59],28.6 nM
